The target in one test is T1, Histone deacetylase 8 (Homo sapiens, UniProt Q9BY41).
T1 sequence (Q9BY41 whole entry): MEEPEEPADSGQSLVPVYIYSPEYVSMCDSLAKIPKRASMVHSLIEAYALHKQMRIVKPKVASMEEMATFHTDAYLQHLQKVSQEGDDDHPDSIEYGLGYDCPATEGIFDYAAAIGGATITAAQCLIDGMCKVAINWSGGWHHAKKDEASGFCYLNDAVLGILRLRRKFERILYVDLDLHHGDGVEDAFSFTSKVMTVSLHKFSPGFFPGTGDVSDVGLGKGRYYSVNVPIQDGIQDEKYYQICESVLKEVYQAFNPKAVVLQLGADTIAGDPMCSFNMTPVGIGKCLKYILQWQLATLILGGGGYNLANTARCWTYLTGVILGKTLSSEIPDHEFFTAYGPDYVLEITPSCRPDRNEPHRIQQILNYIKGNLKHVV
Kind of test: Inhibition of HDAC8 after 30 mins by fluorescence microplate reader. An outline of the steps: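 HDAC8 mixed with compound at various concentrations, fluorogenic substrate added, 37 °C for 30 min; stopped with developer containing trypsin and TSA. Fluorescence read after 20 min (ex 390/em 460 nm); inhibition relative to control wells, IC50 by regression of concentration/inhibition data; mean ± SD of at least three determinations.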

The next test deals with A549. Nature of the test: Cytotoxicity against human A549 cells after 48 hrs by MTT assay. The format is functional, cell-based. Conditions: A549, 48 h. An outline of the steps: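 Cells kept in RPMI1640 with 10% FBS, 37 °C, 5% CO₂; seeded day before dosing, grown ≥4 h, treated with a concentration series for 48 h. MTT 0.5% solution added, 4 h further; formazan dissolved in DMSO 15 min, absorbance at 570 nm. Mean of three experiments.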
On the technique in general: Formazan colour is commonly taken as a measure of viable cells.

A further test deals with MDA-MB-231. Kind of test: Cytotoxicity against human MDA-MB-231 cells after 48 hrs by MTT assay. The format is functional, cell-based. Conditions: MDA-MB-231, 48 h.
A further test deals with HeLa. Nature of the test: Cytotoxicity against human HeLa cells after 48 hrs by MTT assay. The format is functional, cell-based.
A further test has as its system K562. Nature of the test: Cytotoxicity against human K562 cells after 48 hrs by MTT assay. It counts as functional, cell-based. Conditions: K562, 48 h.
For a further test, the system named is NB-4. Nature of the test: Cytotoxicity against human NB4 cells after 48 hrs by MTT assay. The format is functional, cell-based. Conditions: NB-4, 48 h.
In another test the target is Histone deacetylase. Kind of test: Inhibition of HDAC in human HeLa cell nuclear extract after 30 mins by fluorescence microplate reader. The format is protein assay.
The target of test [1] is T2, Protein deacetylase HDAC6 (Homo sapiens, UniProt Q9UBN7).
T2 sequence (Q9UBN7 whole entry): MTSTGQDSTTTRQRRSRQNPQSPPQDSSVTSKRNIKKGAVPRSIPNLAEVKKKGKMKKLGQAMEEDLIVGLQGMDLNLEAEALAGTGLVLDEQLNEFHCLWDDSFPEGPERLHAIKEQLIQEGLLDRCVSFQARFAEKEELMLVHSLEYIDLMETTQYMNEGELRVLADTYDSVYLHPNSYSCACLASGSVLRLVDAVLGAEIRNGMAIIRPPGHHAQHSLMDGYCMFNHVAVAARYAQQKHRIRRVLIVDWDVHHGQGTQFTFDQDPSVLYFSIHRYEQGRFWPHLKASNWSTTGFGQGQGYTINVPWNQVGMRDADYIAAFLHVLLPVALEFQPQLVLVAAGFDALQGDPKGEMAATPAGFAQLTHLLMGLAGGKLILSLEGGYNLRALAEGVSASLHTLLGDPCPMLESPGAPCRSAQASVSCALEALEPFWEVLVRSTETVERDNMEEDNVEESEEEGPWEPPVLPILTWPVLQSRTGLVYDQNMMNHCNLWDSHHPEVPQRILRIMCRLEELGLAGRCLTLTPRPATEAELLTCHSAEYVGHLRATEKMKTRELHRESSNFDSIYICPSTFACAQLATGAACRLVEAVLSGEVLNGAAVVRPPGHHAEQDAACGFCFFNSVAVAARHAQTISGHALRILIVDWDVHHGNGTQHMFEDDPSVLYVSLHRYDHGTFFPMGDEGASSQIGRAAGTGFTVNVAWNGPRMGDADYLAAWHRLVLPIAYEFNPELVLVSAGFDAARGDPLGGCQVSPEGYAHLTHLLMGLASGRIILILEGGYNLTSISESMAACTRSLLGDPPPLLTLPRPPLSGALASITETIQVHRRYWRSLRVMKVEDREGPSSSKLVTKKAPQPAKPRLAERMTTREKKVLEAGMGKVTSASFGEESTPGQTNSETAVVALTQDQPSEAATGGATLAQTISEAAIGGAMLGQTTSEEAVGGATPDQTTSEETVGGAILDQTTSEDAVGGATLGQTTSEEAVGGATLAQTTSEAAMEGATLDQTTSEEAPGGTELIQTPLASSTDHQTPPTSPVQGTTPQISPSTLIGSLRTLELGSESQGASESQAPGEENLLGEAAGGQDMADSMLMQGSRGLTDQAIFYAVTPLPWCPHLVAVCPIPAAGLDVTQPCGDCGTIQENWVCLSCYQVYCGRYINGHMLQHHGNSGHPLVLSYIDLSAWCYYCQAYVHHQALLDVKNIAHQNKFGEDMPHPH
Nature of the test: Inhibition of HDAC6 in human HeLa cell nuclear extract after 30 mins by fluorescence microplate reader.

A further test concerns HL-60. Nature of the test: Cytotoxicity against human HL60 cells after 48 hrs by MTT assay. Conditions: HL-60, 48 h. The format is functional, cell-based.

What is called IC50 is the concentration that gives 50% inhibition. A higher IC50 goes with a need for much substance.

The compound `COc1ccc(NC(=O)[C@@H]2Cc3ccc(OCC(=O)NO)cc3CN2C(=O)CN)cc1` gave a 50% inhibitory concentration (IC50) at Histone deacetylase 8 of 2140 nM. This lies in the single-digit micromolar range.

`COc1ccc(NC(=O)[C@@H]2Cc3ccc(OCC(=O)NO)cc3CN2C(=O)[C@@H](N)C(C)C)cc1`: it took 1020 nM to reach half-maximal inhibition against Histone deacetylase 8 (IC50). Against the preceding compound, the IC50 is about 2.1-fold lower.

As to `O=C(COc1ccc2c(c1)CN(C(=O)CCc1ccccc1)[C@H](C(=O)Nc1ccccc1)C2)NO`, 759 nM corresponded to half-maximal inhibition against Histone deacetylase 8 (IC50).

On to `COc1ccc(NC(=O)[C@@H]2Cc3ccc(OCC(=O)NO)cc3CN2Cc2ccccc2)cc1`, for which, on Histone deacetylase 8, the IC50 was 1920 nM.

Regarding `COc1ccc(NC(=O)[C@@H]2Cc3ccc(OCC(=O)NO)cc3CN2C(=O)[C@@H](NC(=O)OC(C)(C)C)C(C)C)cc1`, the IC50 is 0.84 µM with A549, 1580 nM in the test on MDA-MB-231 and 104 nM at Histone deacetylase 8.

Take `COc1ccc(NC(=O)[C@@H]2Cc3ccc(OCC(=O)NO)cc3CN2C(=O)[C@H](Cc2ccc(O)cc2)NC(=O)OC(C)(C)C)cc1`: inhibition against Histone deacetylase 8 was half-maximal at 175 nM (IC50).

In turn, `COc1ccc(NC(=O)[C@@H]2Cc3ccc(OCC(=O)NO)cc3CN2C(=O)[C@H](C)NC(=O)OC(C)(C)C)cc1` displayed an IC50 against Histone deacetylase 8 of 182 nM.

Consider `CC[C@H](C)[C@H](NC(=O)[C@@H](NC(=O)OC(C)(C)C)C(C)C)C(=O)N1Cc2cc(OCC(=O)NO)ccc2C[C@H]1C(=O)Nc1ccc(OC)cc1`, for which the concentration for half-maximal inhibition (IC50) with HeLa came out at 167 µM; with K562 it was 2.78 µM; with NB-4 it was 63.3 µM; against Histone deacetylase 8, 201 nM; at Histone deacetylase, 0.128 µM; in [1], 116 nM.

`CC[C@H](C)[C@H](N)C(=O)N1Cc2cc(OCC(=O)NO)ccc2C[C@H]1C(=O)Nc1ccc(OC)cc1` gave an IC50 against Histone deacetylase 8 of 1040 nM.

At Histone deacetylase 8, `COc1ccc(NC(=O)[C@@H]2Cc3ccc(OCC(=O)NO)cc3CN2C(=O)[C@@H](N)Cc2ccc(O)cc2)cc1` came in with an IC50 of 634 nM.

On Histone deacetylase 8, `O=C(COc1ccc2c(c1)CN(C(=O)CCc1ccccc1)[C@H](C(=O)NCCc1ccccc1)C2)NO` displayed an IC50 of 692 nM.

`COc1ccc(NC(=O)[C@@H]2Cc3ccc(OCC(=O)NO)cc3CN2C(=O)[C@@H](N)Cc2ccccc2)cc1`: at Histone deacetylase 8, the IC50 amounted to 368 nM.

Turning to `CC[C@H](C)[C@H](NC(=O)C1CCNCC1)C(=O)N1Cc2cc(OCC(=O)NO)ccc2C[C@H]1C(=O)Nc1ccc(OC)cc1.Cl`, the IC50 in the test with HeLa was 102 µM; in the test with K562, 51.7 µM; with NB-4, over 200 µM; on Histone deacetylase 8, 1440 nM; against Histone deacetylase, 0.071 µM; in test [1], 169 nM.

On to `CC[C@H](C)[C@H](NC(=O)[C@@H]1CCCN1)C(=O)N1Cc2cc(OCC(=O)NO)ccc2C[C@H]1C(=O)Nc1ccc(OC)cc1.Cl`, for which the IC50 in the test on HeLa was over 200 µM; in the test on K562, 6.59 µM; in the test on HL-60, 69.8 µM; in the test on NB-4, 9.28 µM; on Histone deacetylase 8 it was 47 nM; against Histone deacetylase, 0.108 µM. The compound further registered an IC50 in test [1] of 191 nM.

For the compound `COc1ccc(NC(=O)[C@@H]2Cc3ccc(OCC(=O)NO)cc3CN2C(=O)c2ccccc2)cc1`, the IC50 is 5.95 µM with A549, 3050 nM with MDA-MB-231 and 164 nM against Histone deacetylase 8.

With `COc1ccc(NC(=O)[C@@H]2Cc3ccc(OCC(=O)NO)cc3CN2C(=O)[C@H](Cc2ccccc2)NC(=O)OC(C)(C)C)cc1`, the IC50 with A549 was 12.7 µM; with MDA-MB-231 it was 1290 nM; on Histone deacetylase 8, 103 nM.

Turning to `COc1ccc(NC(=O)[C@@H]2Cc3ccc(OCC(=O)NO)cc3CN2C(=O)[C@H](C)N)cc1`, at Histone deacetylase 8, half-maximal inhibition (IC50) required 1280 nM.

For the compound `COc1ccc(NC(=O)[C@@H]2Cc3ccc(OCC(=O)NO)cc3CN2C(=O)CCc2ccccc2)cc1`, the IC50 in the test on A549 amounted to 4.8 µM; in the test with MDA-MB-231, 1520 nM; against Histone deacetylase 8, 502 nM.

The compound `COc1ccc(NC(=O)[C@@H]2Cc3ccc(OCC(=O)NO)cc3CN2C(=O)CNC(=O)OC(C)(C)C)cc1` displayed a half-inhibitory concentration (IC50) at Histone deacetylase 8 of 514 nM.

For `CC[C@H](C)[C@H](NC(=O)[C@@H](N)C(C)C)C(=O)N1Cc2cc(OCC(=O)NO)ccc2C[C@H]1C(=O)Nc1ccc(OC)cc1.Cl`, the half-inhibitory concentration (IC50) with HeLa is 118 µM; with K562, 20.4 µM; with NB-4, 69.9 µM; against Histone deacetylase 8 it was 68 nM; against Histone deacetylase it was 0.073 µM; in [1], 163 nM.

As to `COc1ccc(NC(=O)[C@@H]2Cc3ccc(OCC(=O)NO)cc3CN2C(=O)CCCc2ccccc2)cc1`, the values for the IC50 in the test on A549, in the test with MDA-MB-231 and at Histone deacetylase 8 were 3.58 µM, 2770 nM and 114 nM, respectively.

On Histone deacetylase 8, `COc1ccc(NC(=O)[C@@H]2Cc3ccc(OCC(=O)NO)cc3CN2C(=O)[C@H](CC(C)C)NC(=O)OC(C)(C)C)cc1` showed an IC50 of 163 nM. In other words, the sub-micromolar range.

Turning to `CC[C@H](C)[C@H](NC(=O)[C@@H]1CCCN1C(=O)OC(C)(C)C)C(=O)N1Cc2cc(OCC(=O)NO)ccc2C[C@H]1C(=O)Nc1ccc(OC)cc1`, the IC50 in the test with HeLa amounted to 184 µM; in the test on K562, 2.32 µM; in the test on HL-60, 76.8 µM; in the test with NB-4, 5.15 µM; against Histone deacetylase 8 it was 192 nM; against Histone deacetylase, 0.065 µM. The compound also showed a half-inhibitory concentration (IC50) in test [1] of 141 nM.

`COc1ccc(NC(=O)[C@@H]2Cc3ccc(OCC(=O)NO)cc3CN2C(=O)Cc2ccccc2)cc1`: the half-inhibitory concentration (IC50) in the test with A549 was found to be 117 µM; in the test on MDA-MB-231, 4450 nM; against Histone deacetylase 8, 141 nM.

As to `COc1ccc(NC(=O)[C@@H]2Cc3ccc(OCC(=O)NO)cc3CN2CCc2ccccc2)cc1`, the IC50 at Histone deacetylase 8 turned out to be 1020 nM. This counts as single-digit micromolar.

`COc1ccc(NC(=O)[C@@H]2Cc3ccc(OCC(=O)NO)cc3CN2C(=O)[C@@H](N)CC(C)C)cc1` showed an IC50 on Histone deacetylase 8 of 675 nM.

Regarding `CC[C@H](C)[C@H](NC(=O)C1CCN(C(=O)OC(C)(C)C)CC1)C(=O)N1Cc2cc(OCC(=O)NO)ccc2C[C@H]1C(=O)Nc1ccc(OC)cc1`, the half-inhibitory concentration (IC50) in the test on HeLa was over 200 µM; in the test on K562 it was 12.3 µM; in the test on NB-4, 68.2 µM; against Histone deacetylase 8, 147 nM; against Histone deacetylase, 0.214 µM; in [1], 164 nM.

As to `COc1ccc(NC(=O)[C@@H]2Cc3ccc(OCC(=O)NO)cc3CN2C(=O)[C@@H]2CCCN2)cc1`, on Histone deacetylase 8, half-maximal inhibition (IC50) was put at 481 nM.

Turning to `COc1ccc(NC(=O)[C@@H]2Cc3ccc(OCC(=O)NO)cc3CN2C(=O)[C@@H]2CCCN2C(=O)OC(C)(C)C)cc1`, on Histone deacetylase 8, the IC50 was 212 nM.

In the case of `COc1ccc(NC(=O)[C@@H]2Cc3ccc(OCC(=O)NO)cc3CN2CCCc2ccccc2)cc1`, at Histone deacetylase 8, the IC50 came to 1720 nM.

(Values after ChEMBL document CHEMBL1795318, “Development of tetrahydroisoquinoline-based hydroxamic acid derivatives: potent histone deacetylase inhibitors with marked in vitro and in vivo antitumor activities” (J Med Chem, 2011).)
